Two compounds from ChEMBL document CHEMBL4257472, “Antitumor effect of sikokianin C, a selective cystathionine β-synthase inhibitor, against human colon cancer in vitro and in vivo” (Medchemcomm, 2018) can be followed below.

Data set [1] has as its system HT-29. As to the kind of experiment: Antiproliferative activity against human HT-29 cells harboring CBS SiRNA after 24 hrs by CCK8 assay. The class given is functional, cell-based. The settings on record: HT-29, 24 h. In a few lines: (§1)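 HT29 cells grown in DMEM with 10% FBS and 1% penicillin–streptomycin, 37 °C, 5% CO2. Seeded at 1 × 10^4 cells/well, cultured 24 h, then exposed to varying compound concentrations for 24 h. CCK-8 added for 2 h at 37 °C and OD450 read. Viability expressed as % of untreated medium control. IC50 fitted from means ± SD (n = 4). Knockdown cells were transfected with CBS siRNA for 48 h beforehand.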
(In general: Formazan colour is commonly taken as a measure of viable cells.)

Data set [2] relates to HT-29. Nature of the data set: Antiproliferative activity against human HT-29 cells after 24 hrs by CCK8 assay. It counts as functional, cell-based. The settings on record: HT-29, 24 h. The gist of the method: as §1
Data set [3] relates to HT-29. Nature of the data set: Antitumor activity against human HT-29 cells xenografted in BALB/c nude mouse assessed as tumor growth inhibition at 10 mg/kg, sc administered once daily for 6 days followed by 1 day interval and subsequent dosing for 6 days. It counts as functional, organism-based. In a few lines: (§2)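 Male BALB/c nude mice, five weeks old, given s.c. HT29 cells (100 μL of 1 × 10^7 cells/mL) in the right armpit. Randomized when tumours reached about 100 mm3. Daily s.c. dosing at 3 or 10 mg/kg/d, vehicle 1% DMSO with 0.5% carboxymethylcellulose in PBS, 6 d on and 1 d off, 12 treatments in total, n = 6. Tumour volume by calipers (0.5 × L × W²) and body weight monitored. Tumours excised and weighed on day 28.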
On the technique in general: Xenograft models place foreign cells or tissue in a host animal.

Data set [4] has as its system Mus musculus. As to the kind of experiment: Toxicity in BALB/c nude mouse xenografted with human HT-29 cells assessed as effect on body weight at 10 mg/kg, sc administered once daily for 6 days followed by 1 day interval and subsequent dosing for 6 days. It counts as organism-based. The settings on record: in vivo. The gist of the method: as §2
Data set [5] concerns the target T1, Cystathionine beta-synthase (Homo sapiens) (UniProt P35520).
T1 sequence (whole entry): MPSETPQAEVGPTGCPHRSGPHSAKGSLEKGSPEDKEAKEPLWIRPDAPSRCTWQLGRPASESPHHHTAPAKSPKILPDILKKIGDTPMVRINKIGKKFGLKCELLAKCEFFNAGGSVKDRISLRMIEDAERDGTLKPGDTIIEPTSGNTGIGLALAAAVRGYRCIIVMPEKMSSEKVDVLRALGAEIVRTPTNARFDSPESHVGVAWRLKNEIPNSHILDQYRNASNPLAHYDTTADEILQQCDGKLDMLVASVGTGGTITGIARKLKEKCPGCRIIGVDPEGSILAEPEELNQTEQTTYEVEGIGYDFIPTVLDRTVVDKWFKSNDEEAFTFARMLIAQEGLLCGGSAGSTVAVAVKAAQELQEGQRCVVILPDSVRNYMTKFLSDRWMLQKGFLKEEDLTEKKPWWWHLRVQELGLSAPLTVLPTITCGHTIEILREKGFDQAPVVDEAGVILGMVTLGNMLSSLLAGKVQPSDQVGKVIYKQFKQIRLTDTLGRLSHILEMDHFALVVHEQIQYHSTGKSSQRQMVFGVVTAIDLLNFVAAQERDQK
Nature of the data set: Non-competitive inhibition of full-length GST-fused human CBS using […] as substrate by Lineweaver-burk plot analysis.

Data set [6] deals with T2, Cystathionine beta-synthase (Homo sapiens, UniProt P35520).
T2 sequence (P35520 whole entry): T1 sequence (whole entry)
Nature of the data set: Inhibition of full-length GST-fused human CBS assessed as reduction in H2S production using 2 mM […] as substrate preincubated for 3 mins followed by substrate addition. The gist of the method: (§3)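 Lead sulfide H2S assay on purified human CBS (5 μg, wild-type or alanine mutant) in 200 μL of 50 mM HEPES pH 7.4 with 5% DMSO and 0.4 mM lead nitrate. Enzyme and 2 mM homocysteine preincubated 3 min at 37 °C, then 2 mM cysteine added. Lead sulfide read at 390 nm (ε 5500 M−1 cm−1). Activity is relative to a DMSO control, mean ± SD (n = 3). The detergent test included 0.01% Triton X-100.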

In data set [7] the test system is HT-29. Nature of the data set: Antitumor activity against human HT-29 cells xenografted in BALB/c nude mouse assessed as reduction in tumor weight at 10 mg/kg, sc administered once daily for 6 days followed by 1 day interval and subsequent dosing for 6 days relative to control. More on the design: scale not given: the % may be the effect or the level left. It counts as functional. In a few lines:
as §2

The target in data set [8] is Cystathionine beta-synthase (Homo sapiens, UniProt P35520, T193A). Nature of the data set: Inhibition of human CBS T193A mutant assessed as reduction in H2S production using […] as substrate preincubated for 3 mins followed by substrate addition. The gist of the method:
as §3

The species named for data set [9] is Homo sapiens. As to the kind of experiment: Selectivity ratio of IC50 for human CBS Y308A mutant to IC50 for full-length GST-fused human CBS.
For data set [10], the species on record is Homo sapiens. Nature of the data set: Selectivity ratio of IC50 for human CBS H203A mutant to IC50 for full-length GST-fused human CBS.
For data set [11], the target named is Cystathionine beta-synthase (Homo sapiens, UniProt P35520, Y308A). As to the kind of experiment: Inhibition of human CBS Y308A mutant assessed as reduction in H2S production using 2 mM […] as substrate preincubated for 3 mins followed by substrate addition. The gist of the method:
as §3

Data set [12] addresses Cystathionine beta-synthase (Homo sapiens, UniProt P35520, N194A). Nature of the data set: Inhibition of human CBS N194A mutant assessed as reduction in H2S production using 2 mM […] as substrate preincubated for 3 mins followed by substrate addition. The gist of the method: as §3
For data set [13], the target named is T2, Cystathionine beta-synthase. Nature of the data set: Inhibition of full-length GST-fused human CBS assessed as reduction in H2S production using 20 mM […] as substrate preincubated for 3 mins followed by substrate addition. In a few lines: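 Same lead sulfide H2S assay on purified human wild-type CBS (5 μg, 50 mM HEPES pH 7.4, 5% DMSO, 0.4 mM lead nitrate, 37 °C), with cysteine raised to 20 mM and homocysteine kept at 2 mM. Lead sulfide read at 390 nm.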

Data set [14] concerns the target Cystathionine beta-synthase (Homo sapiens, UniProt P35520, H203A). As to the kind of experiment: Inhibition of human CBS H203A mutant assessed as reduction in H2S production using […] preincubated for 3 mins followed by substrate addition. In a few lines: as §3
Data set [15] deals with T2, Cystathionine beta-synthase. As to the kind of experiment: Inhibition of full-length GST-fused human CBS assessed as reduction in H2S production using […] as substrate preincubated for 3 mins followed by substrate addition measured in presence of Triton X-100. The gist of the method: as §3
In data set [16] the test system is HT-29. Nature of the data set: Antitumor activity against human HT-29 cells xenografted in sc dosed BALB/c nude mouse assessed as tumor growth inhibition administered once daily for 6 days followed by 1 day interval and subsequent dosing for 6 days. The class given is functional, organism-based. In a few lines:
as §2

Data set [17] deals with HT-29. As to the kind of experiment: Induction of apoptosis in human HT-29 cells at 0.5 uM after 24 hrs by Annexin V-FITC/propidium iodide staining based flow cytometry relative to control. The class given is functional. In a few lines: (§4)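 HT29 cells seeded at 5 × 10^5 per well and treated 24 h with 0.5, 1 or 2 μM compound. Cells trypsinized, washed in cold PBS, stained with FITC–Annexin V and PI for 15 min in the dark at room temperature. 10 000 cells analysed by flow cytometry. Annexin V-positive percentage reported as mean ± SD of three independent experiments.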
For orientation: A flow cytometer gives signals particle by particle.

A short description of data set [18]: Selectivity ratio of IC50 for human HT-29 cells harboring CBS SiRNA to IC50 for human HT-29 cells. It counts as functional.
The subject of data set [19] is Mus musculus. As to the kind of experiment: Toxicity in BALB/c nude mouse xenografted with human HT-29 cells assessed as effect on body weight at 3 to 10 mg/kg, sc administered once daily for 6 days followed by 1 day interval and subsequent dosing for 6 days. The class given is organism-based. The settings on record: in vivo. The gist of the method:
as §2

Data set [20] addresses T1, Cystathionine beta-synthase (Homo sapiens). Nature of the data set: Competitive inhibition of full-length GST-fused human CBS up to 10 uM using […] as substrate by Lineweaver-burk plot analysis.
In data set [21] the test system is HT-29. Nature of the data set: Induction of apoptosis in human HT-29 cells at 2 uM after 24 hrs by Annexin V-FITC/propidium iodide staining based flow cytometry relative to control. It counts as functional. The gist of the method: as §4
Data set [22] addresses Cystathionine beta-synthase (Homo sapiens, UniProt P35520, Y223A). Nature of the data set: Inhibition of human CBS Y223A mutant assessed as reduction in H2S production using 2 mM […] as substrate preincubated for 3 mins followed by substrate addition. In a few lines:
as §3

The subject of data set [23] is HT-29. Nature of the data set: Induction of apoptosis in human HT-29 cells after 24 hrs by Annexin V-FITC/propidium iodide staining based flow cytometry. It counts as functional, cell-based. In a few lines: as §4
For data set [24], the system named is HT-29. As to the kind of experiment: Induction of apoptosis in human HT-29 cells at 1 uM after 24 hrs by Annexin V-FITC/propidium iodide staining based flow cytometry relative to control. It counts as functional. In a few lines:
as §4

SMILES strings stand for the structures. Active and inactive are the calls of the source. The calls are words filed in the database; no cut-off is given here.

What is called IC50 is the concentration at which inhibition is half-maximal.

Cystathionine beta-synthase (Homo sapiens, UniProt P35520, T193A), sequence (P35520 whole entry T193A): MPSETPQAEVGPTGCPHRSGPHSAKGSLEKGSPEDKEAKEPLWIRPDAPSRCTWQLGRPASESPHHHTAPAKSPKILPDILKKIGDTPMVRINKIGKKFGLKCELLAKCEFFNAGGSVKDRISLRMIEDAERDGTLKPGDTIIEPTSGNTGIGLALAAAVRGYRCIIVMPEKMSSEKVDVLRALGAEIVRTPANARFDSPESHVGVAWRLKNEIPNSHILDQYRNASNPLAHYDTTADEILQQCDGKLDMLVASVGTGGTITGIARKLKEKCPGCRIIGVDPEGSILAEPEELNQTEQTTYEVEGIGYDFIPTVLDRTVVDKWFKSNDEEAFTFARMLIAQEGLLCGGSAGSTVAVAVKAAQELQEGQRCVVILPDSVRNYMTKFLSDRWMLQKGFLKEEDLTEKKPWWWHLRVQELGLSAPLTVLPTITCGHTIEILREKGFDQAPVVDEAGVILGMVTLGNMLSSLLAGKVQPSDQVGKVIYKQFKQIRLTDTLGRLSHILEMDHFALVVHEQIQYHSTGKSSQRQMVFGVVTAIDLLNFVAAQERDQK
Cystathionine beta-synthase (Homo sapiens, UniProt P35520, Y223A), sequence (P35520 whole entry Y223A): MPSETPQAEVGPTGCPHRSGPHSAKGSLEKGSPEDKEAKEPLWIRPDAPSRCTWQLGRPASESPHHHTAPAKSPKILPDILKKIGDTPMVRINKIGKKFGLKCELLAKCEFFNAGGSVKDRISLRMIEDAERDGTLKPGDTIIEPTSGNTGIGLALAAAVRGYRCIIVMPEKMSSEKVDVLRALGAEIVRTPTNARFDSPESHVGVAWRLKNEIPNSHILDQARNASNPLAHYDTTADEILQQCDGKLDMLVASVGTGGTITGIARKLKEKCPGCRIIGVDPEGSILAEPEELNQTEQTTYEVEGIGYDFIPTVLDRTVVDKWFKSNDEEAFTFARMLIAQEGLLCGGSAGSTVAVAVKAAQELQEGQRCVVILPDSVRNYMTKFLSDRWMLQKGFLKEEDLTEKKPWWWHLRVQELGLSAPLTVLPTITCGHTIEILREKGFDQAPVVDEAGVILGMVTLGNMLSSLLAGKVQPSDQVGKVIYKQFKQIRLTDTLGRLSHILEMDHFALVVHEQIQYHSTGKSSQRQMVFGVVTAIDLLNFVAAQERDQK
Cystathionine beta-synthase (Homo sapiens, UniProt P35520, H203A), sequence (P35520 whole entry H203A, the tested form may be a part): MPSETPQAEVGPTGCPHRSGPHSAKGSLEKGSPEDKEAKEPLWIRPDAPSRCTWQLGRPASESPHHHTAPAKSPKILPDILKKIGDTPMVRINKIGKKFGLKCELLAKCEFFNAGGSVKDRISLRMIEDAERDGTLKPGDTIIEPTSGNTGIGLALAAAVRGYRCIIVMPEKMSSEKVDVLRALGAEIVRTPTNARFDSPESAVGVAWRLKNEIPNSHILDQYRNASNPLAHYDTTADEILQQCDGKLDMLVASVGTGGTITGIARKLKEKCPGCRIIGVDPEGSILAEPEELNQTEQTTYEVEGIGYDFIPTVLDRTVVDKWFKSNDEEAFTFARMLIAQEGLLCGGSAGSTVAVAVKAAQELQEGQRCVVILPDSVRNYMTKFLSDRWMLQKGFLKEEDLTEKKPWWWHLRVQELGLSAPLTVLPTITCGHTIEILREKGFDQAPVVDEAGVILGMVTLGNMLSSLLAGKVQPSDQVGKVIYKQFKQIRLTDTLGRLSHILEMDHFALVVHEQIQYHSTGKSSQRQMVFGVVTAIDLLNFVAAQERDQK
Cystathionine beta-synthase (Homo sapiens, UniProt P35520, Y308A), sequence (P35520 whole entry Y308A): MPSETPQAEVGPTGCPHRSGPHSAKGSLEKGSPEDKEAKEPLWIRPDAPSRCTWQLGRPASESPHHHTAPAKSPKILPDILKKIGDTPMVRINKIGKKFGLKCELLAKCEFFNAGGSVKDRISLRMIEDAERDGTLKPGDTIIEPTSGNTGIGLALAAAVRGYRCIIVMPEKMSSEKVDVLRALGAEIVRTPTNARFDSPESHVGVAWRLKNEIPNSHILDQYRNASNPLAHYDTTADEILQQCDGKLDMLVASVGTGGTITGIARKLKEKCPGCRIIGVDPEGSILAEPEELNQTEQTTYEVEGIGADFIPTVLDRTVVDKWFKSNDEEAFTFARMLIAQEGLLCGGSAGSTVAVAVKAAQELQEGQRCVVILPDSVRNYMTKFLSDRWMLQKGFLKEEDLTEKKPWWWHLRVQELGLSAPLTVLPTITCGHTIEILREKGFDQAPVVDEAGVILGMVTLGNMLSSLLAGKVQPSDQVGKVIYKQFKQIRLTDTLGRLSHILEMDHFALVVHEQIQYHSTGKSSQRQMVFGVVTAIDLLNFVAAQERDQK
Cystathionine beta-synthase (Homo sapiens, UniProt P35520, N194A), sequence (P35520 whole entry N194A, the tested form may be a part): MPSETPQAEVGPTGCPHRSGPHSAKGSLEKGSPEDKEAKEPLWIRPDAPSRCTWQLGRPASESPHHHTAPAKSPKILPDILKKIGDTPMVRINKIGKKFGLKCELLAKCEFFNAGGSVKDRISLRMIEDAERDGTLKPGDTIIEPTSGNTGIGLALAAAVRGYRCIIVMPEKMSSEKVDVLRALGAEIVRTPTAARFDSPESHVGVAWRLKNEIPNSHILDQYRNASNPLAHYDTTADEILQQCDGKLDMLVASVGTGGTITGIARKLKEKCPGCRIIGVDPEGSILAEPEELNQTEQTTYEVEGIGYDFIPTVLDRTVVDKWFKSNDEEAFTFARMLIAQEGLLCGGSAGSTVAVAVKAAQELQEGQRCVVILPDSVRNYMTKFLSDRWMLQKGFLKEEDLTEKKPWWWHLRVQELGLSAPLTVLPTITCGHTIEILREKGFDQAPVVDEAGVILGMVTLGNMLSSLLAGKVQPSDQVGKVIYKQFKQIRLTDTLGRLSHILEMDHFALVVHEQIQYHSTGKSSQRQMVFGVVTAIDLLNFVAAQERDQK

In the case of `NOCC(=O)O` [CARBOXYMETHOXYLAMINE], the IC50 in data set [1] is 287 µM; in data set [2], 159 µM; in [6] it was 7.5 µM. For the same compound, the TGI entry in [3] was “Active”. In addition, the figures for the Activity result in [4] and in [7] were “Non-Toxic” and 44%, respectively. The inhibition result in [5] was “Active”.
Take `COc1ccc([C@H]2Oc3cc(O)cc(O)c3C(=O)[C@@H]2[C@H]2C(=O)c3c(O)cc(O)cc3O[C@@H]2c2ccc(O)cc2)cc1` [SIKOKIANIN C]: the IC50 in data set [8] stood at 11.2 µM; in [1], 4.7 µM; in data set [11], 24 µM; in data set [12], 18.7 µM; in data set [13], 5.5 µM; in [14], 43 µM. Besides, the half-maximal inhibitory concentration (IC50) in data set [2] was found to be 1.6 µM; in [15], 1.4 µM; in [6], 0.9 µM; in data set [22], 16.9 µM. The Ratio IC50 in data set [9] came to 27; in [10], 48; in data set [18] it was 3. Moreover, the Activity entry was “Dose-dependent effect” in data set [16]; 17.1% in data set [17]; 46% in data set [7]; “Non-Toxic” in data set [19]; 31.5% in data set [21]; “Dose-dependent effect” in data set [23]. The compound further yielded an Activity in data set [24] of 22%. The inhibition result in [20] is “Active”.
